In ChEMBL document CHEMBL3352788, “Characterization of selective exosite-binding inhibitors of matrix metalloproteinase 13 that prevent articular cartilage degradation in vitro” (J Med Chem, 2014):

Key:
Cytochrome P450 2C8 = biological target: T1, Cytochrome P450 2C8 (Homo sapiens, UniProt P10632); test: (§1) Inhibition of CYP2C8 (unknown origin) using amodiaquine substrate at 20 uM; assay type: ADME; conditions: 20 µM
T1 sequence (P10632 whole entry): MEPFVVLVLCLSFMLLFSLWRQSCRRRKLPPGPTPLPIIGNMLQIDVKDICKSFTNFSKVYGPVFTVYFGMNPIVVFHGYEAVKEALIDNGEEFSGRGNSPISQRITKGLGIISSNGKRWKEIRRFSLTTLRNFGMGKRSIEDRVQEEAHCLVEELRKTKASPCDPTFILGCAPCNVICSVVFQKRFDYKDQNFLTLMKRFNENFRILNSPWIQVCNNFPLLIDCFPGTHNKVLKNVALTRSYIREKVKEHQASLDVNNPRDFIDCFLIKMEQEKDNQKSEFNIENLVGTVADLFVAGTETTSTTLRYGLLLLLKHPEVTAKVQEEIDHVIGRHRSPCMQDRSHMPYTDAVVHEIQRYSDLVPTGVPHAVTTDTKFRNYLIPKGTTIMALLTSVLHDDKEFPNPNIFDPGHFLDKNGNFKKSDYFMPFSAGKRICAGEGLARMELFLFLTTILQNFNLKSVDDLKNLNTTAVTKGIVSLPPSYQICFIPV
In short: (§2)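 Human liver microsomes with probe substrate and an NADPH-regenerating system in 0.1 M potassium phosphate pH 7.4 at 37 °C, run in duplicate. Inhibitor at 0–20 μM (0–2.5 μM for one compound), eight concentrations. Reactions were stopped with acetonitrile/formic acid containing isotope-labelled internal standard, and metabolite area ratios were compared with and without inhibitor. IC50 was taken by linear interpolation between bracketing concentrations.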

Cytochrome P450 2B6 = biological target: T2, Cytochrome P450 2B6 (Homo sapiens, UniProt P20813); test: (§3) Inhibition of CYP2B6 (unknown origin) using bupropion substrate at 20 uM; assay type: ADME; conditions: 20 µM; in short: as §2
T2 sequence (P20813 whole entry): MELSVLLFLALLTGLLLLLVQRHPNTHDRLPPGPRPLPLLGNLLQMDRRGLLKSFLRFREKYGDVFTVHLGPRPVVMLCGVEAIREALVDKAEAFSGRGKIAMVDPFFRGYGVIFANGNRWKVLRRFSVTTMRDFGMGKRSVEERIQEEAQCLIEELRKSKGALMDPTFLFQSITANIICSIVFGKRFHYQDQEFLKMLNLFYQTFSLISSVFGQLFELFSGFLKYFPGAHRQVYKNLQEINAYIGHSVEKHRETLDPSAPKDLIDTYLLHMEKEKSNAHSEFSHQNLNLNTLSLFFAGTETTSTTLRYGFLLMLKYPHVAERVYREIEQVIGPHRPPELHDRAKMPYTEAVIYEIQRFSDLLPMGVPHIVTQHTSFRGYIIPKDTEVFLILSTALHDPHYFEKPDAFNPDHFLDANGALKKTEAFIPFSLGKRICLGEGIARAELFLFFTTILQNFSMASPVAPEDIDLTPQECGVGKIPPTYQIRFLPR

[1] = biological target: Procathepsin L (Homo sapiens) (UniProt P07711); test: Inhibition of recombinant human cathepsin L using GGALRAG substrate at up to 5 uM after 3 hrs
In short: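 In this microfluidic protease panel, enzyme and compound were preincubated 30 min at 25 °C. The peptide substrate was added and the reaction was incubated 3 h at 25 °C, then quenched (SDS, EDTA, iodoacetate). Activity was read as % substrate converted to product. Dose–response was singlicate, 12-point 3-fold dilutions spanning 5 μM to 0.028 nM. IC50 was the concentration leaving 50% activity relative to no-compound control.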

Cytochrome P450 2D6 = Cytochrome P450 2D6 (Homo sapiens, UniProt P10635); test: (§4) Inhibition of CYP2D6 (unknown origin) using dextromethophan substrate at 20 uM; assay type: ADME; conditions: 20 µM; in short: as §2
Cytochrome P450 2C9 = Cytochrome P450 2C9 (Homo sapiens, UniProt P11712); test: (§5) Inhibition of CYP2C9 (unknown origin) using diclofenac substrate at 20 uM; assay type: ADME; conditions: 20 µM; in short: as §2
Caspase-3 (Homo sapiens) = biological target: T3, Caspase-3 (Homo sapiens) (UniProt P42574); test: Inhibition of recombinant human caspase 3 using DEVDAA substrate at up to 5 uM after 3 hrs
T3 sequence (whole entry): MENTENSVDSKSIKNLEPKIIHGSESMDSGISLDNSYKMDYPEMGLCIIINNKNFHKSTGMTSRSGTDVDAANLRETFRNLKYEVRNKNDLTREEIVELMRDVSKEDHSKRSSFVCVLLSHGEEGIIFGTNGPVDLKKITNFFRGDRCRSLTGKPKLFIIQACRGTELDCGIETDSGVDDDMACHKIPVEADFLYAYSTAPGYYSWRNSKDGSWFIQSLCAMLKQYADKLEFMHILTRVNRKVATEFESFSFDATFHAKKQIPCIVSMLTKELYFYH
In short: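 Outsourced microfluidic protease panel. Compound was preincubated with each protease for 30 min at 25 °C, then peptide substrate was added for 3 h at 25 °C and quenched with SDS/EDTA/iodoacetate. Substrate-to-product conversion was measured on LabChip. Compounds were tested singly in a 12-point 3-fold dilution series, top 20 μM (5 μM for two reference compounds).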

CYP2D6 [2] = biological target: T4, CYP2D6 (Homo sapiens, UniProt P10635); test: Inhibition of CYP2D6 (unknown origin) using dextromethophan substrate at 2.5 uM; assay type: ADME; conditions: probe dextromethophan; in short: as §2
CYP3A4 = CYP3A4 (Homo sapiens, UniProt P08684); test: Inhibition of CYP3A4 (unknown origin) using midazolam substrate at 2.5 uM; assay type: ADME; conditions: probe midazolam; in short: as §2
CYP2B6 [3] = biological target: T5, CYP2B6 (Homo sapiens, UniProt P20813); test: Inhibition of CYP2B6 (unknown origin) using bupropion substrate at 2.5 uM; assay type: ADME; conditions: probe bupropion; in short: as §2
CYP2C9 [4] = biological target: T6, CYP2C9 (Homo sapiens, UniProt P11712); test: Inhibition of CYP2C9 (unknown origin) using diclofenac substrate at 2.5 uM; assay type: ADME; conditions: probe diclofenac; in short: as §2
Collagenase 3 = Collagenase 3 (Homo sapiens, UniProt P45452); test: Inhibition of full-length recombinant human MMP-13 assessed as prevention of bovine type-2 collagen degradation at 10 uM after 18 hrs by cartilage explant assay
In short: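 Bovine articular cartilage pieces (~3 mm2) were made nonviable by three freeze–thaw cycles in LN2 and trypsin-digested for 4 h to remove aggrecan. They were then incubated with 100 nM MMP-13 ± compound for 18 h at 37 °C, 5% CO2, in triplicate at a single concentration. Released collagen fragments were measured by C1,2C ELISA and normalized to undigested and MMP-13-digested controls.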

CYP2C8 = CYP2C8 (Homo sapiens, UniProt P10632); test: as §1; assay type: ADME; conditions: probe amodiaquine; in short: as §2
CYP1A2 = CYP1A2 (Homo sapiens, UniProt P05177); test: Inhibition of CYP1A2 (unknown origin) using tacrin substrate at 20 uM; assay type: ADME; conditions: probe tacrin; in short: as §2
CYP2B6 [5] = biological target: T5, CYP2B6; test: as §3; assay type: ADME; conditions: probe bupropion; in short: as §2
CYP2D6 [6] = biological target: T4, CYP2D6; test: as §4; assay type: ADME; conditions: probe dextromethophan; in short: as §2
CYP2C9 [7] = biological target: T6, CYP2C9; test: as §5; assay type: ADME; conditions: probe diclofenac; in short: as §2

T6 sequence (P11712 whole entry): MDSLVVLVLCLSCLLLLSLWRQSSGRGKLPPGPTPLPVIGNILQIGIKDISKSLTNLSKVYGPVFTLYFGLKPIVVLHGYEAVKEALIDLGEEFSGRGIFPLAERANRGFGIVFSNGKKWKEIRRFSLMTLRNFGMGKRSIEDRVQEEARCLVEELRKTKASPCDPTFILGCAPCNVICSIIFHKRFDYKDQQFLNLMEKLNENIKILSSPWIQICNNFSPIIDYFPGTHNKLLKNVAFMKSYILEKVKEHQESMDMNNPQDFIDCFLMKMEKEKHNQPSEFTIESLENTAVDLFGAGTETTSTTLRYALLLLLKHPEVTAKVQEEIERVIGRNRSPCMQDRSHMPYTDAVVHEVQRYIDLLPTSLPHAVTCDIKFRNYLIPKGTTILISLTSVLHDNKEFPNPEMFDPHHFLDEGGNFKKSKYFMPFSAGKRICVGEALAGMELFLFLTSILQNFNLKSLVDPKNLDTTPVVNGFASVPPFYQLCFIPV
Procathepsin L (Homo sapiens), sequence (P07711 114-333 limits assumed): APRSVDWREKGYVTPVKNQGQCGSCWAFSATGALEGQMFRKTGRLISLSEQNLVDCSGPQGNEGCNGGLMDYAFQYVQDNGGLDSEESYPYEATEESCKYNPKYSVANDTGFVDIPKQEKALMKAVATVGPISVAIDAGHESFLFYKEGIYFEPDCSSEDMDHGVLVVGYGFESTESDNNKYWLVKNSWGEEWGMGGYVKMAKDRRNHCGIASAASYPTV
T4 sequence (P10635 whole entry): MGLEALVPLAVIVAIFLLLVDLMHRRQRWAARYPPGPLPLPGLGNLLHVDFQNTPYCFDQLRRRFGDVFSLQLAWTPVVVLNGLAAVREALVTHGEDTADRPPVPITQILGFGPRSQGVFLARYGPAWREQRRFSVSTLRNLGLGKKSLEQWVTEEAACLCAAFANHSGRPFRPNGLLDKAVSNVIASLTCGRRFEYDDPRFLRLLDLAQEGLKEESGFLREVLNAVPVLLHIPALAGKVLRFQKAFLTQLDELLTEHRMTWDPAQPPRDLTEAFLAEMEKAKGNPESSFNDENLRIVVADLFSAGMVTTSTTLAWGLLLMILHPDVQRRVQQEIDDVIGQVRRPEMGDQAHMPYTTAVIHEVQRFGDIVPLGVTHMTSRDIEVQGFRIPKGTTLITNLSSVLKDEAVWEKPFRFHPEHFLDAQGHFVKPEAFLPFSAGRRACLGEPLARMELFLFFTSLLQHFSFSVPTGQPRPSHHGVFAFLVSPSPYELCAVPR
Cytochrome P450 2C9, sequence (P11712 whole entry): as the sequence (P11712 whole entry) above
Cytochrome P450 2D6, sequence (P10635 whole entry): as the sequence (P10635 whole entry) above
CYP1A2, sequence (P05177 whole entry): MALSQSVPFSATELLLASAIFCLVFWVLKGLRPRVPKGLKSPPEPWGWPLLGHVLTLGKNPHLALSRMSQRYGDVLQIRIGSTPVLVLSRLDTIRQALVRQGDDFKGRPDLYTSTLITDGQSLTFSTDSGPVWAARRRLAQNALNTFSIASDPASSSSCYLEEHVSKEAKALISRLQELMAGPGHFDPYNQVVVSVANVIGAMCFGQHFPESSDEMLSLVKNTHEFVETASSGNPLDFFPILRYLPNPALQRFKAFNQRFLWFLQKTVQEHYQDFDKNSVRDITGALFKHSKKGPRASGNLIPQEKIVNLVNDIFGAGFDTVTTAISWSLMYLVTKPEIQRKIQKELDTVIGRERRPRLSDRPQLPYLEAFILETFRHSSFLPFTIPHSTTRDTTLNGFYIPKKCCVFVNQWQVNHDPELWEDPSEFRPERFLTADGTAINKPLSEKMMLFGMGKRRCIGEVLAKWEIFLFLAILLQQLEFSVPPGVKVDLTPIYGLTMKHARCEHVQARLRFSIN
CYP3A4, sequence (P08684 whole entry): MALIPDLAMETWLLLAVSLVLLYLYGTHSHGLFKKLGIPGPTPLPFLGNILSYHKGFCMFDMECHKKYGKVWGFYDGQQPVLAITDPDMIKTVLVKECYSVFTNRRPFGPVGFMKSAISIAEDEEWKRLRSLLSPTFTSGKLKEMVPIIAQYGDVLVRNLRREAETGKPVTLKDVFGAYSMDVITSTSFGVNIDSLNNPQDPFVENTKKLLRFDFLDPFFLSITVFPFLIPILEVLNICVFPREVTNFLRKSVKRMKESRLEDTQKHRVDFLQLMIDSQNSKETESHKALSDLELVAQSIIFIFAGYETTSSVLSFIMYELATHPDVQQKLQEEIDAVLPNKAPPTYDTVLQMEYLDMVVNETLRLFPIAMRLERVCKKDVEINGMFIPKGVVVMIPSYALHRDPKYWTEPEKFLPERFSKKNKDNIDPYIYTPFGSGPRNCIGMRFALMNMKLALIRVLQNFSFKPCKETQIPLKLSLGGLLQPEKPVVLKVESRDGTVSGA

Cc1cc(CNC(=O)c2cc(C(=O)NCc3ccc(F)c(C)c3)ncn2)ccc1F
inhibition (INH) (Cytochrome P450 2C8): > 10%
inhibition (INH) (Cytochrome P450 2B6): > 10%
inhibition [1]: < 10%
inhibition (INH) (Cytochrome P450 2D6): > 10%
inhibition (INH) (Cytochrome P450 2C9): > 10%
inhibition (Caspase-3 (Homo sapiens)): < 10%

Cn1c(=O)n(Cc2ccc(C(=O)O)cc2)c(=O)c2cc(C#CCc3ccccc3)ccc21
inhibition at 2.5 µM (CYP2D6 [2]): < 50%
inhibition at 2.5 µM (CYP3A4): < 50%
inhibition at 2.5 µM (CYP2B6 [3]): < 50%
inhibition [1]: < 10%
inhibition at 2.5 µM (CYP2C9 [4]): < 50%
inhibition (Caspase-3 (Homo sapiens)): < 10%

Cc1ccc(CSc2nc(O)c3c(n2)CCC3)cc1
inhibition (Collagenase 3): 59%

COC(=O)c1ccc(CSc2nc3c(c(=O)[nH]2)CCC3)cc1
inhibition at 20 µM (CYP2C8): < 50%
inhibition at 20 µM (CYP1A2): 29%
inhibition at 20 µM (CYP2B6 [5]): < 50%
inhibition at 20 µM (CYP2D6 [6]): < 50%
inhibition (Collagenase 3): 38%
inhibition at 20 µM (CYP2C9 [7]): 17%
